The structures appear in SMILES notation. A value given as a limit tells only on which side of the number the result lay.

By IC50 is commonly meant the midpoint of a concentration-inhibition curve.

One data set concerns the target Cholinesterase (Equus caballus, UniProt P81908). Description: Inhibition of horse serum butyrylcholinesterase using butyrylthiocholine iodide as substrate preincubated for 15 mins followed by substrate addition by Ellman's method. The method, boiled down:
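Enzyme in 100 mM phosphate buffer pH 8.0 with sample (n-propanol as solvent and control) preincubated 15 min at 25°C. Reaction started with butyrylthiocholine iodide (0.79 mM solution) plus DTNB. Thiolate-DTNB yellow product followed at 412 nm. IC50 taken from inhibition (%) curves at five concentrations: 12.5, 25, 50, 100 and 200 µM.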
(Ellman's reagent forms a yellow product with free thiols.)

Data set [1] in a line: Antioxidant activity assessed as cupric reducing antioxidant capacity measured after 1 hr. In kind it is physicochemical.
Data set [2] can be described thus: Selectivity index, ratio of IC50 for horse serum butyrylcholinesterase to IC50 for electric eel acetylcholinesterase.
The next data set concerns the target Acetylcholinesterase (Electrophorus electricus, UniProt O42275). Description: Inhibition of electric eel acetylcholinesterase using acetylthiocholine iodide as substrate preincubated for 15 mins followed by substrate addition by Ellman's method.
A short description of data set [3]: Antioxidant activity assessed as ABTS cation radical scavenging activity measured after 6 mins.

Sequence of Acetylcholinesterase (O42275 whole entry): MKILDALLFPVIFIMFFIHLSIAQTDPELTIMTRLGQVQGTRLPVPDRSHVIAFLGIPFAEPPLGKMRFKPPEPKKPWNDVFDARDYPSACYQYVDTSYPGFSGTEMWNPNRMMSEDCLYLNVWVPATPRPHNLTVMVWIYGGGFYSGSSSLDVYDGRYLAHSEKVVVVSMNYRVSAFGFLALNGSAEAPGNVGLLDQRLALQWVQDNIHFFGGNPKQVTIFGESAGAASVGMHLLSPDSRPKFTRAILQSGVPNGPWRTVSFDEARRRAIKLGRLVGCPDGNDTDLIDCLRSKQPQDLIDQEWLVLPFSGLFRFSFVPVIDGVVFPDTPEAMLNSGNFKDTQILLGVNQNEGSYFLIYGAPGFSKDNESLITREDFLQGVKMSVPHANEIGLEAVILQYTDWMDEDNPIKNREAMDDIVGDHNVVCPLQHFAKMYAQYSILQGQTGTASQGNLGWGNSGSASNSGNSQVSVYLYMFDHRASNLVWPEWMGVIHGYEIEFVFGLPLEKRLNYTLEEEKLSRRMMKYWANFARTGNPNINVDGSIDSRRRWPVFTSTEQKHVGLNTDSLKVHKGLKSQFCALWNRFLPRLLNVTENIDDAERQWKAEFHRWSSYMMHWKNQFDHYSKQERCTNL
Sequence of Cholinesterase (P81908 whole entry): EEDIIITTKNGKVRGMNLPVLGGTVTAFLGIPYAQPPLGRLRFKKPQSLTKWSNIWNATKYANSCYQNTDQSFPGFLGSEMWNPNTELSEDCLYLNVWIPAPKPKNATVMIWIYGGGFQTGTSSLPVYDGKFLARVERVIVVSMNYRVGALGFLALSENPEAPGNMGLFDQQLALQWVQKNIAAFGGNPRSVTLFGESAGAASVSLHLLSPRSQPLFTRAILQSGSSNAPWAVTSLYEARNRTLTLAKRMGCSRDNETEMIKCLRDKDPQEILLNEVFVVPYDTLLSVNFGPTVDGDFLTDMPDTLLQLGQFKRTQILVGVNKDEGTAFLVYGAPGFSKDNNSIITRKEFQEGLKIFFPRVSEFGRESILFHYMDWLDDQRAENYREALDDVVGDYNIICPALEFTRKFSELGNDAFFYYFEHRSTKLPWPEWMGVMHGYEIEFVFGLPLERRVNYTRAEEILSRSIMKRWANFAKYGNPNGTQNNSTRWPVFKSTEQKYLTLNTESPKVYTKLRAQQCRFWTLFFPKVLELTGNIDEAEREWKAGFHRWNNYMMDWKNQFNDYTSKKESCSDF

As to `O=C(Nc1ccccc1)Nc1nc(-c2cc3cc([N+](=O)[O-])ccc3o2)cs1`, the half-inhibitory concentration (IC50) stood at 2.26 µM at Cholinesterase, 4.42 µM against Acetylcholinesterase and 183 µM in data set [3] (ABTS cation radical). Also, the A0.5 in data set [1] was above 200 µM. The Ratio IC50 in data set [2] is 0.51.
Consider `O=C(Nc1ccc(Cl)cc1)Nc1nc(-c2cc3cc([N+](=O)[O-])ccc3o2)cs1`, for which the IC50 against Cholinesterase amounted to 26.6 µM; on Acetylcholinesterase, 30.6 µM; in data set [3] (ABTS cation radical), 117 µM. Moreover, the A0.5 in data set [1] is above 200 µM. Moreover, the Ratio IC50 in data set [2] came out at 0.87.
Take `COc1ccc(NC(=O)Nc2nc(-c3cc4ccccc4o3)cs2)cc1`: the IC50 at Cholinesterase was determined as 74.3 µM; at Acetylcholinesterase, 52.5 µM; in data set [3] (ABTS cation radical) it was 17.4 µM. For the same compound, the A0.5 in data set [1] stood at 146.34 µM. In addition, in data set [2], the Ratio IC50 is 1.42.
With `O=C(Nc1nc(-c2cc3ccccc3o2)cs1)Nc1ccccc1F`, the IC50 at Cholinesterase amounted to 41.7 µM; against Acetylcholinesterase, 30.9 µM; in data set [3] (ABTS cation radical), 2.63 µM. In addition, in data set [1], the A0.5 turned out to be 102.43 µM. Further, the Ratio IC50 in data set [2] was 1.35.
`Cc1ccc(NC(=O)Nc2nc(-c3cc4ccccc4o3)cs2)cc1`: the IC50 against Cholinesterase stood at 56.3 µM; against Acetylcholinesterase, 10.4 µM; in data set [3] (ABTS cation radical), 0.5 µM. For the same compound, the A0.5 in data set [1] was determined as 192.91 µM. The Ratio IC50 in data set [2] worked out at 5.41.
`O=C(Nc1cccc(Cl)c1)Nc1nc(-c2cc3cc(Br)ccc3o2)cs1`: the figures for the IC50 (against Cholinesterase; at Acetylcholinesterase; in data set [3] (ABTS cation radical)) were 26.3 µM, 7.93 µM and above 200 µM, respectively. In data set [1], the A0.5 is above 200 µM. The Ratio IC50 in data set [2] was found to be 3.32.
On to `O=C(Nc1ccc(I)cc1)Nc1nc(-c2cc3ccccc3o2)cs1`, for which the IC50 on Cholinesterase was determined as 41.3 µM; against Acetylcholinesterase, 21.4 µM; in data set [3] (ABTS cation radical), 62 µM. Further, in data set [1], the A0.5 came to 133 µM. Moreover, the Ratio IC50 in data set [2] amounted to 1.93.
In the case of `COc1ccc(NC(=O)Nc2nc(-c3cc4cc([N+](=O)[O-])ccc4o3)cs2)cc1`, the IC50 was determined as 49.2 µM against Cholinesterase, 34.1 µM at Acetylcholinesterase and 121 µM in data set [3] (ABTS cation radical). Moreover, in data set [1], the A0.5 is above 200 µM. For the same compound, the Ratio IC50 in data set [2] was 1.44.
On to `O=c1c(O)c(-c2ccc(O)c(O)c2)oc2cc(O)cc(O)c12` [QUERCETIN], for which the A0.5 in data set [1] turned out to be 1.45 µM. In addition, the IC50 in data set [3] (ABTS cation radical) worked out at 1.18 µM.
In the case of `O=C(Nc1cccc(F)c1)Nc1nc(-c2cc3ccccc3o2)cs1`, the IC50 was 18 µM at Cholinesterase, 49 µM against Acetylcholinesterase and 4.52 µM in data set [3] (ABTS cation radical). The A0.5 in data set [1] amounted to 126.52 µM. For the same compound, the Ratio IC50 in data set [2] was 0.37.
Taken in the same sequence, the figures for `O=C(Nc1cccc([N+](=O)[O-])c1)Nc1nc(-c2cc3cc(Br)ccc3o2)cs1` were 79 µM, 17.4 µM, 159 µM, above 200 µM and 4.53.
The corresponding values for `COc1ccccc1NC(=O)Nc1nc(-c2cc3cc(Br)ccc3o2)cs1` are 154 µM, 78.8 µM, 77.2 µM, 92.68 µM and 1.95.
Take `O=C(Nc1ccc(F)cc1)Nc1nc(-c2cc3ccccc3o2)cs1`: the IC50 came to 7.45 µM against Cholinesterase, 55 µM on Acetylcholinesterase and 1.13 µM in data set [3] (ABTS cation radical). Further, in data set [1], the A0.5 was 110.31 µM. Besides, the Ratio IC50 in data set [2] was determined as 0.14.
Regarding `O=C(Nc1nc(-c2cc3cc(Br)ccc3o2)cs1)Nc1ccccc1[N+](=O)[O-]`, the IC50 on Cholinesterase came to 5.12 µM; against Acetylcholinesterase, 8.82 µM; in data set [3] (ABTS cation radical), 166 µM. Further, the A0.5 in data set [1] worked out at 122.22 µM. In addition, in data set [2], the Ratio IC50 was 0.58.
As to `COc1cccc(NC(=O)Nc2nc(-c3cc4cc(Br)ccc4o3)cs2)c1`, the results for the IC50 (at Cholinesterase; against Acetylcholinesterase; in data set [3] (ABTS cation radical)) were 13.9 µM, 29.4 µM and above 200 µM, respectively. In addition, the A0.5 in data set [1] was above 200 µM. Also, the Ratio IC50 in data set [2] stood at 0.47.
Regarding `O=C(Nc1nc(-c2cc3cc(Br)ccc3o2)cs1)Nc1ccccc1F`, the IC50 is 9.25 µM on Cholinesterase, 3.85 µM at Acetylcholinesterase and above 200 µM in data set [3] (ABTS cation radical). The A0.5 in data set [1] is above 200 µM. Further, the Ratio IC50 in data set [2] stood at 2.4.
For the compound `O=C(Nc1ccc(Cl)cc1)Nc1nc(-c2cc3ccccc3o2)cs1`, the figures for the IC50 (on Cholinesterase; on Acetylcholinesterase; in data set [3] (ABTS cation radical)) were 38.6 µM, 42.6 µM and 11.2 µM, respectively. Also, the A0.5 in data set [1] is above 200 µM. Moreover, in data set [2], the Ratio IC50 came to 0.91.
The corresponding values for `O=C(Nc1ccc(F)cc1)Nc1nc(-c2cc3cc(Br)ccc3o2)cs1` are 64.3 µM, 35.6 µM, above 200 µM, 146.78 µM and 1.81.
For `Cc1ccc(NC(=O)Nc2nc(-c3cc4cc(Br)ccc4o3)cs2)cc1`, the IC50 against Cholinesterase was 5.65 µM; at Acetylcholinesterase, 32.5 µM; in data set [3] (ABTS cation radical) it was above 200 µM. In addition, the A0.5 in data set [1] was above 200 µM. Also, in data set [2], the Ratio IC50 worked out at 0.17.
Take `COc1ccc(NC(=O)Nc2nc(-c3cc4cc(Br)ccc4o3)cs2)cc1`: the IC50 was 31 µM against Cholinesterase, 32.8 µM on Acetylcholinesterase and above 200 µM in data set [3] (ABTS cation radical). The A0.5 in data set [1] was above 200 µM. The Ratio IC50 in data set [2] was found to be 0.95.
`O=C(Nc1ccc([N+](=O)[O-])cc1)Nc1nc(-c2cc3cc([N+](=O)[O-])ccc3o2)cs1`: the IC50 was 25.6 µM on Cholinesterase, 25.2 µM against Acetylcholinesterase and 100 µM in data set [3] (ABTS cation radical). Besides, in data set [1], the A0.5 is above 200 µM. In addition, the Ratio IC50 in data set [2] was 1.02.
Consider `O=C(Nc1nc(-c2cc3ccccc3o2)cs1)Nc1ccccc1[N+](=O)[O-]`, for which the results for the IC50 (at Cholinesterase; against Acetylcholinesterase; in data set [3] (ABTS cation radical)) were 79.9 µM, 41.9 µM and 20.3 µM, respectively. Besides, in data set [1], the A0.5 was 100.33 µM. In addition, the Ratio IC50 in data set [2] was 1.91.
Regarding `O=C(Nc1cccc([N+](=O)[O-])c1)Nc1nc(-c2cc3ccccc3o2)cs1`, the IC50 against Cholinesterase was found to be 26.8 µM; on Acetylcholinesterase it was 41.2 µM; in data set [3], 1.26 µM. The A0.5 in data set [1] was above 200 µM. Moreover, the Ratio IC50 in data set [2] turned out to be 0.65.
On to `O=C(Nc1ccc(I)cc1)Nc1nc(-c2cc3cc(Br)ccc3o2)cs1`, for which the values for the IC50 (on Cholinesterase; against Acetylcholinesterase; in data set [3] (ABTS cation radical)) were 43.6 µM, 6.42 µM and above 200 µM, respectively. The A0.5 in data set [1] is above 200 µM. For the same compound, the Ratio IC50 in data set [2] came out at 6.8.
On to `O=C(Nc1ccc(Br)cc1)Nc1nc(-c2cc3ccccc3o2)cs1`, for which the IC50 on Cholinesterase is 55.2 µM; on Acetylcholinesterase, 32.8 µM; in data set [3] (ABTS cation radical), above 200 µM. Further, the A0.5 in data set [1] was above 200 µM. The Ratio IC50 in data set [2] was 1.68.
In the case of `O=C(Nc1cccc(F)c1)Nc1nc(-c2cc3cc(Br)ccc3o2)cs1`, the IC50 against Cholinesterase was 40.2 µM; on Acetylcholinesterase it was 29.4 µM; in data set [3] (ABTS cation radical), above 200 µM. Also, in data set [1], the A0.5 was above 200 µM. Besides, in data set [2], the Ratio IC50 was 1.37.
Take `O=C(Nc1ccc([N+](=O)[O-])cc1)Nc1nc(-c2cc3ccccc3o2)cs1`: the IC50 was 3.44 µM at Cholinesterase, 5.23 µM on Acetylcholinesterase and 19.3 µM in data set [3] (ABTS cation radical). The A0.5 in data set [1] was above 200 µM. Moreover, the Ratio IC50 in data set [2] worked out at 0.66.
